To fix the notation:
B1: tRNA (parent)
chain: GUUCCGUUGGCGUAAUGGUAACGCGUCUCCCUCCUAAGGAGAAGACUGCGGGUUCGAGUCCCGUACGGAACG

Fewer inactive variants are shown than the library holds.

This data set covers variants of B1. Description: yeast fitness relative to wild type (ratio to wild type); higher = fitter; tRNA-Arg(CCU), competitive growth, 37 C, YPD. The procedure, abridged: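 Changes in genotype frequencies gave Darwinian fitness relative to wild type. Frequencies were read by 100-nucleotide paired-end sequencing of gene amplicons before and after pooled Saccharomyces cerevisiae strains, carrying tRNA-Arg(CCU) gene variants at the native locus, were competed in YPD at 37°C for 24 hours in six replicates. A genotype was kept only with ≥ 100 starting reads, and estimates < 0.5 were set to 0.5.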
As to C11G C30A G52A A65U, the yeast fitness is ≤ 0.5.
Next, U13C C31U C55G G67C: ≤ 0.5; U13C G23C C62A: ≤ 0.5.
Turning to A42G C49U A65U, the yeast fitness was ≤ 0.5.
With U28G C31U A40C A70U the figure was ≤ 0.5.
For C24G G52C, the yeast fitness is ≤ 0.5.
A40U A45U G67C: the yeast fitness came out at 0.582.
As for A15G A21G C27U U47C G56C A57G C66G, the yeast fitness is ≤ 0.5.
Next, C27A C30G A42C C61G: 1.01; A42U C46G G52C C62A: ≤ 0.5; A14G A40G U47C: 0.551.
U59A C62U: the yeast fitness was 0.922.
For the variant U8C C29A C34G A36G A37G A40C U47A U64C, the yeast fitness was ≤ 0.5.
Next, G10A A20G G23A A37G A40C C66U: ≤ 0.5; A15U A40C: 0.723.
Take G52C G63C A69C: the yeast fitness is ≤ 0.5.
Next, C5G C34G C49U G50A: ≤ 0.5.
Next, C27U A45U G50A A69C: ≤ 0.5; A40U A45G C60A: ≤ 0.5.
As to G18A G51C A65G, the yeast fitness is ≤ 0.5.
In the case of C4U G12A G39C C49A U64G, the yeast fitness was found to be 0.544.
Turning to C11U U19G A20U, the yeast fitness was determined as 0.764.
Next, C11G U19A C22G G68C: ≤ 0.5.
For the variant A21G U32A U47A, the yeast fitness was found to be 0.556.
With A15U C29G G48A A69U the figure was ≤ 0.5.
In the case of U8C A15U A20C G23A G50C, the yeast fitness was ≤ 0.5.
For C5U A20U C30U G63A, the yeast fitness was ≤ 0.5.
Next, G25A A43G A45U C46U: ≤ 0.5; U8C C22A U64A G68C: ≤ 0.5; G38A G68C: 0.823.
With C4A G6A C11A C22U C29U C61A G67A, the yeast fitness was ≤ 0.5.
C5U A37G A40C U47A: the yeast fitness is ≤ 0.5.
For G25C C33U C49A U53A, the yeast fitness was ≤ 0.5.
With C24U C49G A65U the figure was ≤ 0.5; with G18C U26G C55G, ≤ 0.5.
For the variant U7A U53A A69C, the yeast fitness turned out to be 0.545.
Consider C5A G48C G51C U53A, for which the yeast fitness is ≤ 0.5.
With G12C G48A C66U the figure was 0.784.
Turning to G6C C46G A70C, the yeast fitness was determined as 0.511.
Take G44A C55G: the yeast fitness turned out to be 0.558.
Next, U64C G68A: 0.979.
Next, C30A A36U C60U A69C: 0.6.
Next, C30G A40C U64A: 0.565; C5G A15G C61U: 0.539; C34G G52A A65U: ≤ 0.5.
Take C11U G25C A36U: the yeast fitness stood at 0.547.
On to G9A C11G G50A G51A, for which the yeast fitness was ≤ 0.5.
With A15G A20C C24G A57G the figure was ≤ 0.5; with C11U C22U U54C, 0.639; with G9A A42U, 0.87.
For U7A C24U C46A, the yeast fitness came out at 0.567.
A20G U47C: the yeast fitness was determined as 0.947.
With C22U C27U C33G G44C A65U the figure was 0.574; with U28A A45G, 0.762.
With U2G C34G the figure was 0.655; with G9C G17C G39C A70U, ≤ 0.5.
Take G6A A36U A37G A40C C66U: the yeast fitness is ≤ 0.5.
Consider C24U C27G, for which the yeast fitness was 0.602.
With U26C C27G C60G C62U, the yeast fitness worked out at 0.624.
Next, C11U G48A G51C C61A A65C: ≤ 0.5.
In the case of C11U A45G C49A, the yeast fitness was 0.567.
Next, C5A U7C U32A G52C C55U C66U: ≤ 0.5; G12A C33A U54G A70C: 0.541; C11A C55U G63A C66G: ≤ 0.5.
U2C A14G C31G G58A: the yeast fitness was ≤ 0.5.
In the case of A14U A65G C66G, the yeast fitness was 0.788.
As for U19C A20C C33U U35A C49A A69U, the yeast fitness is ≤ 0.5.
Turning to G9A U26G C60A, the yeast fitness was 0.539.
Take U3G C5U U26A G38A C62U A70U: the yeast fitness was ≤ 0.5.
With G12C G41A C60G A65G the figure was 0.519; with G17C G25C U26A C29G A36U G39A C46U C55U, ≤ 0.5; with U3C C29U G58C, 0.58.
In the case of C27G A40C, the yeast fitness was 0.575.
Turning to U19C A43G G44C A45C C66U, the yeast fitness was determined as 0.589.
On to C11U U59A A69C, for which the yeast fitness is 0.537.
Regarding U8G C29G, the yeast fitness came out at 0.55.
With U3A C11A C33U G68C the figure was ≤ 0.5; with C31G G67U, 0.655.
With G18A C31U A70G the figure was 0.726; with C29U C31A C46U, 0.552; with G52A G56C, 0.687.
With C30U C61G the figure was 0.671; with C27G A45U C49U, ≤ 0.5.
C34U A69U: the yeast fitness came to 0.667.
With C30U U32A A57U the figure was 0.692.
For C27G C46A, the yeast fitness came out at 0.933.
With U26A G39A the figure was 0.87; with A14G U19A C34U C66U, 0.538; with U54G C55U, 0.511.
With G25C C29U the figure was 0.688; with C30A C61A A69C, 0.609; with U16G C22G A65U, 0.722.
Next, C27A U35A: 0.662.
With U3C G10C A20C G56C, the yeast fitness worked out at 0.577.
Take A40G C61U A70U: the yeast fitness was found to be 0.612.
With A20C C31G A36G the figure was 0.764; with G17A C62U A69U, 0.587.
Turning to C29G A45G G52C A57U, the yeast fitness is ≤ 0.5.
With A36G A40C A42G C61U the figure was 0.566.
With G12A A70G the figure was 1.02.
Next, G6C G17A C30U A42C A65G C66G G68A: ≤ 0.5; C22A C29U C60A C66U: ≤ 0.5; C22U A42G U53C C55G A70U: ≤ 0.5.
Turning to C4U C5G C29U U32A C33U G67U A70G, the yeast fitness came to 0.54.
Consider A42G A45G, for which the yeast fitness turned out to be 0.786.
Take C4U A43C: the yeast fitness is 1.01.
As to A20C C24G A37G, the yeast fitness was ≤ 0.5.
With G17A C33U A43U A57G G67U the figure was ≤ 0.5.
As to U32C A43C A65U, the yeast fitness stood at 0.503.
With C11G A21G C34A the figure was ≤ 0.5; with A43U C60G C61U, ≤ 0.5.
Turning to C4U A20U, the yeast fitness worked out at 0.988.
With U13G G17U U28A G41C U64G the figure was ≤ 0.5; with G18A C27U C31A, ≤ 0.5; with C30G A40U C46U, 0.558.
With C11A A43U C49U, the yeast fitness turned out to be 0.548.
Next, U32C A37G C55A A65U G68C: 0.575; C33U C61A G63C A65G: 0.549; G18A U32G A69G: ≤ 0.5.
With U7A C55U the figure was 0.555; with C29U C31U C66U, 0.591; with A45G G67C, 0.872.
Regarding G17A C22U A45G C46U A69U, the yeast fitness is 0.603.
On to A15G C33G, for which the yeast fitness worked out at 0.732.
Next, U32G G56C: ≤ 0.5.
With A37U G50A A69U the figure was 0.805; with A15U C22G C62U, ≤ 0.5.
Next, C22G C55A C60A: ≤ 0.5; C4U A14G A15G C22U C46U A70U: ≤ 0.5.
As for U7A A20U C55A C66U, the yeast fitness came to 0.894.
With U32C G58A C62U A69C the figure was 0.716; with C24A U28C C61A, ≤ 0.5; with G6A U13G C27U C61G C66U, ≤ 0.5.
With G12A C27G U32G C60A, the yeast fitness was ≤ 0.5.
With A15U C24A C34G G39U G58C, the yeast fitness was ≤ 0.5.
Regarding C22U G48A C55U, the yeast fitness worked out at 0.599.
Next, C30U U47A: 0.695; G6C G10C C22G C30U C34U A36U: 0.517; A20U C30A G52A A65U: ≤ 0.5.
Next, C4G C11U A69U: 0.539; G6C U8A G51A A65U G67A: ≤ 0.5; G25A G41A A70U: 0.713.
U8A C11U U19C C46A C66U: the yeast fitness is 0.578.
U7A A21G U28A C29U G58A: the yeast fitness stood at 0.598.
Next, C34U G50A U59C C62A U64A: ≤ 0.5.
Next, C22A C27G G41A: 0.614; U7G C24A C27A: ≤ 0.5; U16A A20G C29G C30U A40U A70G: ≤ 0.5.
In the case of G6A C60A G67C, the yeast fitness is 0.536.
Next, A14G G63A: 0.756; C5A C11U C49U: ≤ 0.5.
For the variant C22U G25C U28C A36G G51A, the yeast fitness is ≤ 0.5.
Next, U47C C49A G51A C55A C60A: ≤ 0.5; C29G G51A A69U: ≤ 0.5.
Consider C11U C55A C62U, for which the yeast fitness is ≤ 0.5.
Next, U35C G63A: 0.614; C11U C30U U47A G67C: ≤ 0.5; U8C G17A: 0.711.
With A14C U19C C34U G39C G51C the figure was ≤ 0.5.
Take G10C A15U C29G C46U G51C A65G: the yeast fitness is ≤ 0.5.
With A40G A43G G67C the figure was 0.725; with G9A C27A A42C C49G G51C C55G C66U, ≤ 0.5; with C4G A15C U26G G41C U47C G68C, ≤ 0.5.
With A21U C30U A65G C66G the figure was 0.638; with G38A C46A A57G, 0.769.
For C5U A21U U53A A57U C60A G68C, the yeast fitness was ≤ 0.5.
Next, C5A C31U U35C C49G: ≤ 0.5.
